Key:
[1] = target: Cruzipain (Trypanosoma cruzi) (UniProt P25779); assay: Inhibition of Trypanosoma cruzi cruzain at 100 uM using Z-Phe-Arg-aminomethylcoumarin as substrate measured after 5 mins by spectrofluorimetry
Method in brief: (§1)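 Recombinant cruzain (0.5 nM, MMTS-protected, anion-exchange purified) in 0.1 M sodium acetate pH 5.5 with 0.1 mM beta-mercaptoethanol and 2.5 uM Z-FR-AMC, read fluorimetrically over 5 min; activity from initial rate versus DMSO control. Triton X-100 0.01% standard; detergent-sensitivity tests used 0.01% vs 0.1%. Run with and without 10 min pre-incubation; two independent experiments in triplicate; E64 100 uM positive control.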

[2] = target: Cruzipain (Trypanosoma cruzi) (UniProt P25779); assay: Inhibition of Trypanosoma cruzi cruzain at 100 uM pre-incubated for 10 mins followed by addition of Z-Phe-Arg-aminomethylcoumarin as substrate measured after 5 mins by spectrofluorimetry; method in brief: as §1
[3] = test system: Trypanosoma cruzi; assay: Antitrypanosomal activity against trypomastigote stage of Trypanosoma cruzi Y at 25 uM measured after 24 hrs using propidium iodide by neubauer chamber method relative to control; format: functional
Method in brief: (§2)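 Y strain trypomastigotes from LLC-MK2 culture supernatant, 4.0 × 10^5 per well, exposed to five compound concentrations (DMSO solutions) for 24 h at 37 °C, 5% CO2; propidium iodide 400 ng/mL for 5 min, then viable motile parasites counted in a Neubauer chamber. Percent inhibition versus untreated cultures.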

[4] = test system: Trypanosoma cruzi; assay: Antitrypanosomal activity against amastigote stage of Trypanosoma cruzi CA-I/72 infected in mouse C2C12 cells at 10 uM measured after 3 days by DAPI staining-based assay relative to control; format: functional; details: CA-I/72, C2C12, 72 h
Method in brief: (§3)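 T. cruzi CA-I/72 trypomastigotes harvested from infected C2C12 myocytes 7 days post-infection, mixed with C2C12 cells (1:15 host:parasite), treated immediately with serially diluted compound; 3 days incubation, paraformaldehyde fixation, DAPI staining, automated high-content imaging. Activity normalized to untreated wells and 10 uM benznidazole; host viability as C2C12 count relative to untreated wells.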

[5] = target: Cruzipain (Trypanosoma cruzi, UniProt P25779); assay: Inhibition of Trypanosoma cruzi cruzain using Z-Phe-Arg-aminomethylcoumarin as substrate measured after 5 mins by spectrofluorimetry
Method in brief: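 IC50 for cruzain: 10 min enzyme–compound pre-incubation, then 0.5 nM cruzain with 2.5 uM Z-FR-AMC in 0.1 M sodium acetate pH 5.5, 0.1 mM beta-mercaptoethanol, 0.01% Triton X-100, fluorescence over 5 min; at least nine compound concentrations in triplicate, two independent experiments, curves fitted for IC50.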

[6] = target: Cruzipain (Trypanosoma cruzi) (UniProt P25779); assay: Inhibition of Trypanosoma cruzi cruzain at 50 uM using Z-Phe-Arg-aminomethylcoumarin as substrate measured after 5 mins in presence of 0.1% triton by spectrofluorimetry; method in brief: as §1
[7] = target: Cruzipain (Trypanosoma cruzi) (UniProt P25779); assay: Inhibition of Trypanosoma cruzi cruzain at 50 uM using Z-Phe-Arg-aminomethylcoumarin as substrate measured after 5 mins in presence of BSA by spectrofluorimetry
Method in brief: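 Cruzain aggregation test: compound pre-incubated with 2 mg/mL BSA, then cruzain (0.5 nM) activity on 2.5 uM Z-FR-AMC in 0.1 M sodium acetate pH 5.5, 0.1 mM beta-mercaptoethanol, 0.01% Triton X-100, monitored 5 min by fluorescence; inhibition from initial rate against DMSO control.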

[8] = target: Cruzipain (Trypanosoma cruzi) (UniProt P25779); assay: Inhibition of Trypanosoma cruzi cruzain at 50 uM using Z-Phe-Arg-aminomethylcoumarin as substrate measured after 5 mins by spectrofluorimetry; method in brief: as §1
[9] = target: Cruzipain (Trypanosoma cruzi) (UniProt P25779); assay: Inhibition of Trypanosoma cruzi cruzain at 50 uM using Z-Phe-Arg-aminomethylcoumarin as substrate measured after 5 mins in presence of 0.01% triton by spectrofluorimetry; method in brief: as §1
[10] = target: Cruzipain (Trypanosoma cruzi) (UniProt P25779); assay: Inhibition of Trypanosoma cruzi cruzain at 100 uM using Z-Phe-Arg-aminomethylcoumarin as substrate measured after 5 mins in presence of 0.1% triton by spectrofluorimetry; method in brief: as §1
[11] = target: Cruzipain (Trypanosoma cruzi) (UniProt P25779); assay: Inhibition of Trypanosoma cruzi cruzain at 100 uM using Z-Phe-Arg-aminomethylcoumarin as substrate measured after 5 mins in presence of 0.01% triton by spectrofluorimetry; method in brief: as §1
[12] = test system: Trypanosoma cruzi; assay: Antitrypanosomal activity against amastigote stage of Trypanosoma cruzi CA-I/72 infected in mouse C2C12 cells measured after 3 days by DAPI staining-based assay; format: functional, organism-based; details: CA-I/72, C2C12, 72 h; method in brief: as §3
[13] = target: Cruzipain (Trypanosoma cruzi) (UniProt P25779); assay: Inhibition of Trypanosoma cruzi cruzain at 6.25 uM using Z-Phe-Arg-aminomethylcoumarin as substrate measured after 5 mins in presence of 0.01% triton by spectrofluorimetry; method in brief: as §1
[14] = (§4) Cytotoxicity against mouse J774 cells assessed as cell viability at 10 uM measured after 24 hrs by MTT assay; format: cell-based; details: J774 cells, read-out: Activity
Method in brief: (§5)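 J774 macrophages seeded in RPMI-1640 with 10% FBS for 16 hours, exposed 24 h at 37 °C to compound (10–100 umol/L range) in 0.01% DMSO vehicle; MTT (5 mg/mL) 4 h, formazan dissolved in DMSO, absorbance 540 nm. Viability as percent of untreated cells; three wells per treatment.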

[15] = target: Cruzipain (Trypanosoma cruzi) (UniProt P25779); assay: Inhibition of Trypanosoma cruzi cruzain at 6.25 uM using Z-Phe-Arg-aminomethylcoumarin as substrate measured after 5 mins in presence of 0.1% triton by spectrofluorimetry; method in brief: as §1
[16] = target: Cruzipain (Trypanosoma cruzi) (UniProt P25779); assay: Inhibition of Trypanosoma cruzi cruzain at 50 uM pre-incubated for 10 mins followed by addition of Z-Phe-Arg-aminomethylcoumarin as substrate measured after 5 mins by spectrofluorimetry; method in brief: as §1
[17] = test system: J774; assay: as §4; format: cell-based; details: j774, 24 h, 10 µM; method in brief: as §5
[18] = target: Cruzipain (Trypanosoma cruzi) (UniProt P25779); assay: Inhibition of Trypanosoma cruzi cruzain at 25 uM pre-incubated for 10 mins followed by addition of Z-Phe-Arg-aminomethylcoumarin as substrate measured after 5 mins by spectrofluorimetry; method in brief: as §1
[19] = target: Cruzipain (Trypanosoma cruzi) (UniProt P25779); assay: Inhibition of Trypanosoma cruzi cruzain at 25 uM using Z-Phe-Arg-aminomethylcoumarin as substrate measured after 5 mins by spectrofluorimetry; method in brief: as §1
[20] = test system: Trypanosoma cruzi; assay: Antitrypanosomal activity against trypomastigote stage of Trypanosoma cruzi Y measured after 24 hrs using propidium iodide by neubauer chamber method; format: functional, organism-based; method in brief: as §2

Cruzipain (Trypanosoma cruzi), sequence (P25779 123-467 limits assumed): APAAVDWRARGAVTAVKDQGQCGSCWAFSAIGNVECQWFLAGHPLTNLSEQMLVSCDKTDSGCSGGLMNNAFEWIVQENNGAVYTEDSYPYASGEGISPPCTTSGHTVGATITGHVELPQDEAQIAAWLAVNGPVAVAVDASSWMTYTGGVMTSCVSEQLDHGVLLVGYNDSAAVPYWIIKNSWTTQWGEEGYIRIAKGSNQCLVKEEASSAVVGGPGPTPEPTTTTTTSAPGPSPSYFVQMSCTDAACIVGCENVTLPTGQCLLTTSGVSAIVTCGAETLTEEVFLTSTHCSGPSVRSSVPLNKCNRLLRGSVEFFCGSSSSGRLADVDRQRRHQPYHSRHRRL
Cruzipain, sequence (P25779 whole entry): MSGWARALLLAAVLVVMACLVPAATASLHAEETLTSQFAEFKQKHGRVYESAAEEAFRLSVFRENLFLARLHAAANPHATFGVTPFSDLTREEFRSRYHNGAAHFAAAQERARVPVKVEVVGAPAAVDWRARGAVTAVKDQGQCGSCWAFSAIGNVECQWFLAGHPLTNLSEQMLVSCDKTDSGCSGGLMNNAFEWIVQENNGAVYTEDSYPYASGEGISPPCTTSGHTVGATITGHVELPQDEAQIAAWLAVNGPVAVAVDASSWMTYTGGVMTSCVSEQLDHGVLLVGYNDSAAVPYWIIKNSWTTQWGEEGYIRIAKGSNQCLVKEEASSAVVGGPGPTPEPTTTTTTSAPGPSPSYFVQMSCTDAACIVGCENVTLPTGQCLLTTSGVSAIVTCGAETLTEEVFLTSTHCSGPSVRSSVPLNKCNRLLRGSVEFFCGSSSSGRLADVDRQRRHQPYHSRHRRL

| inhibition [1] [%] | inhibition [2] [%] | SMILES | inhibition at 25 µM [3] [%] | inhibition at 10 µM [4] [%] | also measured |
| --- | --- | --- | --- | --- | --- |
| 29 | 34 | C=CCNC(=S)Nc1sc2c(c1C(=O)OC(C)C)CCCC2 | 15.1 | 37.8 | – |
| 46 | 66 | CCOC(=O)c1c(/N=C2\SC(C(=O)OCC)C(=O)N2c2ccccc2)sc2c1CCCC2 (stereo not given) | 9 | 0.43 | – |
| 64 | 89 | C=CCN1C(=O)C(CC(=O)O)S/C1=N\c1sc2c(c1C(=O)OCC)CCCC2 (stereo not given) | 5.1 | 13.8 | IC50 [5]: 50 µM; inhibition [6]: 44%; inhibition [7]: 42%; inhibition [8]: 50%; inhibition [9]: 47% |
| 12 | 4 | CCOC(=O)c1c(NC(=S)Nc2ccccc2)sc2c1CCCC2 | 1.6 | 47 | – |
| 52 | 80 | C=CCN1C(=O)C(CC(=O)O)S/C1=N\c1sc2c(c1C(=O)OC(C)C)CCCC2 (stereo not given) | 7.7 | 47.2 | IC50 [5]: 111 µM; inhibition [10]: 52.7%; inhibition [11]: 53% |
| 66 | 86 | CCOC(=O)c1c(/N=C2\SC(CC(=O)O)C(=O)N2c2ccccc2)sc2c1CCCC2 (stereo not given) | 6.4 | 37.4 | IC50 [5]: 121 µM; inhibition [10]: 18%; inhibition [11]: 5.4% |
| 29 | 67 | C=CCn1c(-c2ccccc2)cs/c1=N\c1sc2c(c1C(=O)OC(C)C)CCCC2 | 6.1 | 36 | – |
| – | – | O=C(Cn1ccnc1[N+](=O)[O-])NCc1ccccc1 [BENZNIDAZOLE] | 100 | 94.5 | IC50 [12]: 1.17 µM |
| 34 | 82 | C=CCn1c(C)c(C(=O)OCC)s/c1=N\c1sc2c(c1C(=O)OCC)CCCC2 | 7.1 | 18.3 | IC50 [5]: 85 µM; inhibition [10]: 29%; inhibition [11]: 33% |
| 87 | 97 | C=CCn1c(-c2ccccc2)cs/c1=N\c1sc2c(c1C(=O)OCC)CCCC2 | 5.1 | 53.1 | IC50 [5]: 2.4 µM; inhibition [13]: 62%; viability at 24 h, 10 µM [14]: > 50%; IC50 [12]: 9.7 µM; inhibition [15]: 55% |
| 13 | 25 | CC(C)OC(=O)c1c(/N=c2\scc(-c3ccccc3)n2-c2ccccc2)sc2c1CCCC2 | 4.5 | 59.5 | viability at 24 h, 10 µM [14]: > 50%; IC50 [12]: 6.03 µM |
| – | – | CCOC(=O)c1c(/N=c2\scc(-c3ccccc3)n2-c2ccccc2)sc2c1CCCC2 | 5.8 | 23.6 | inhibition [16]: 40%; inhibition [8]: 16% |
| 29 | 41 | C=CCNC(=S)Nc1sc2c(c1C(=O)OCC)CCCC2 | 11.9 | 11.9 | – |
| 18 | 59 | C=CCN1C(=O)C(C(=O)OCC)S/C1=N\c1sc2c(c1C(=O)OCC)CCCC2 (stereo not given) | 16.7 | 30 | – |
| 32 | 77 | CC(C)OC(=O)c1c(/N=C2\SC(CC(=O)O)C(=O)N2c2ccccc2)sc2c1CCCC2 (stereo not given) | 6.4 | 43.5 | – |
| 33 | 72 | CC(C)OC(=O)c1c(/N=C2\SCC(=O)N2c2ccccc2)sc2c1CCCC2 | 27 | 39.4 | Activity [17]: Toxic; IC50 [12]: 6.96 µM |
| – | – | C=CCn1c(C)c(C(=O)OCC)s/c1=N\c1sc2c(c1C(=O)OC(C)C)CCCC2 | 6.7 | 39.2 | inhibition [18]: 71%; inhibition [19]: 38% |
| 0 | 17 | CCOC(=O)c1c(/N=C2\SCC(=O)N2c2ccccc2)sc2c1CCCC2 | 3.2 | 20.1 | – |
| – | – | CC(C)C[C@H](NC(=O)[C@H]1O[C@@H]1C(=O)O)C(=O)NCCCCN=C(N)N [E-64] | – | – | IC50 [5]: 0.4 µM |
| 45 | 70 | C=CCN1C(=O)CS/C1=N\c1sc2c(c1C(=O)OC(C)C)CCCC2 | 84.1 | 4.03 | IC50 [20]: 10.3 µM |
| 23 | 40 | C=CCN1C(=O)CS/C1=N\c1sc2c(c1C(=O)OCC)CCCC2 | 4.5 | 17 | – |
| 43 | 74 | CC(C)OC(=O)c1c(NC(=S)Nc2ccccc2)sc2c1CCCC2 | 5.8 | 59.6 | viability at 24 h, 10 µM [14]: > 50%; IC50 [12]: 8.78 µM |

Reference: ChEMBL document CHEMBL3826878, “Design, synthesis, molecular docking and biological evaluation of thiophen-2-iminothiazolidine derivatives for use against Trypanosoma cruzi” (Bioorg Med Chem, 2016)
